ChEMBL document CHEMBL4814044, “Design and synthesis, biological evaluation of bis-(1,2,3- and 1,2,4)-triazole derivatives as potential antimicrobial and antifungal agents” (2021)
The source made the active and inactive calls. The calls are words filed in the database; no cut-off is given here.

Key:
Assay type in all cases: functional
Staphylococcus aureus = experiment: Antibacterial activity against Staphylococcus aureus MTCC 96 assessed as bacterial growth inhibition by microdilution method
Procedure, shortened: (§1)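 Broth microdilution against Gram-positive and Gram-negative strains. The endpoint is the minimal inhibitory concentration, in µg/ml.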

Bacillus subtilis = experiment: Antibacterial activity against Bacillus subtilis MTCC 441 assessed as bacterial growth inhibition by microdilution method; procedure, shortened: as §1
Pseudomonas aeruginosa = experiment: Antibacterial activity against Pseudomonas aeruginosa MTCC 424 assessed as bacterial growth inhibition by microdilution method; procedure, shortened: as §1
Escherichia coli = experiment: Antibacterial activity against Escherichia coli MTCC 443 assessed as bacterial growth inhibition by microdilution method; procedure, shortened: as §1
Aspergillus niger [1] = experiment: Antifungal activity against Aspergillus niger MTCC 404 assessed as zone of inhibition at 16 uM incubated for 2 days by cross streak plate method; settings: MTCC 404, 48 h, time 2 day, read-out: IZ
Procedure, shortened: (§2)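 Fungal strain (A. niger MTCC 404 or S. cerevisiae MTCC 1344) was incubated with the compound for 2 days at 37 °C. Growth inhibition was then assessed by the cross streak plate method.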

Aspergillus niger [2] = experiment: Antifungal activity against Aspergillus niger MTCC 404 assessed as zone of inhibition at 24 uM incubated for 2 days by cross streak plate method; settings: MTCC 404, 48 h, time 2 day, read-out: IZ; procedure, shortened: as §2
Aspergillus niger [3] = experiment: Antifungal activity against Aspergillus niger MTCC 404 assessed as zone of inhibition at 32.1 uM incubated for 2 days by cross streak plate method; settings: MTCC 404, 48 h, time 2 day, read-out: IZ; procedure, shortened: as §2
Saccharomyces cerevisiae [4] = experiment: Antifungal activity against Saccharomyces cerevisiae MTCC 1344 assessed as zone of inhibition at 16 uM incubated for 2 days by cross streak plate method; settings: MTCC 1344, 48 h, time 2 day, read-out: IZ; procedure, shortened: as §2
Saccharomyces cerevisiae [5] = experiment: Antifungal activity against Saccharomyces cerevisiae MTCC 1344 assessed as zone of inhibition at 24 uM incubated for 2 days by cross streak plate method; settings: MTCC 1344, 48 h, time 2 day, read-out: IZ; procedure, shortened: as §2
Saccharomyces cerevisiae [6] = experiment: Antifungal activity against Saccharomyces cerevisiae MTCC 1344 assessed as zone of inhibition at 32.1 uM incubated for 2 days by cross streak plate method; settings: MTCC 1344, 48 h, time 2 day, read-out: IZ
Procedure, shortened: (§3)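 S. cerevisiae MTCC 1344 cultures were incubated for 2 days at 37 °C and then tested by the cross streak plate method.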

[7] = Antioxidant activity assessed as DPPH radical scavenging activity
Aspergillus niger [8] = experiment: Antifungal activity against Aspergillus niger MTCC 404 assessed as zone of inhibition at 16.8 uM incubated for 2 days by cross streak plate method; settings: MTCC 404, 48 h, time 2 day, read-out: IZ; procedure, shortened: as §2
Aspergillus niger [9] = experiment: Antifungal activity against Aspergillus niger MTCC 404 assessed as zone of inhibition at 25.2 uM incubated for 2 days by cross streak plate method; settings: MTCC 404, 48 h, time 2 day, read-out: IZ; procedure, shortened: as §2
Aspergillus niger [10] = experiment: Antifungal activity against Aspergillus niger MTCC 404 assessed as zone of inhibition at 33.7 uM incubated for 2 days by cross streak plate method; settings: MTCC 404, 48 h, time 2 day, read-out: IZ; procedure, shortened: as §2
Saccharomyces cerevisiae [11] = experiment: Antifungal activity against Saccharomyces cerevisiae MTCC 1344 assessed as zone of inhibition at 16.8 uM incubated for 2 days by cross streak plate method; settings: MTCC 1344, 48 h, time 2 day, read-out: IZ; procedure, shortened: as §2
Saccharomyces cerevisiae [12] = experiment: Antifungal activity against Saccharomyces cerevisiae MTCC 1344 assessed as zone of inhibition at 25.2 uM incubated for 2 days by cross streak plate method; settings: MTCC 1344, 48 h, time 2 day, read-out: IZ; procedure, shortened: as §2
Saccharomyces cerevisiae [13] = experiment: Antifungal activity against Saccharomyces cerevisiae MTCC 1344 assessed as zone of inhibition at 33.7 uM incubated for 2 days by cross streak plate method; settings: MTCC 1344, 48 h, time 2 day, read-out: IZ; procedure, shortened: as §3
Aspergillus niger [14] = experiment: Antifungal activity against Aspergillus niger MTCC 404 assessed as zone of inhibition at 14.8 uM incubated for 2 days by cross streak plate method; settings: MTCC 404, 48 h, time 2 day, read-out: IZ; procedure, shortened: as §2
Aspergillus niger [15] = experiment: Antifungal activity against Aspergillus niger MTCC 404 assessed as zone of inhibition at 22.2 uM incubated for 2 days by cross streak plate method; settings: MTCC 404, 48 h, time 2 day, read-out: IZ; procedure, shortened: as §2
Aspergillus niger [16] = experiment: Antifungal activity against Aspergillus niger MTCC 404 assessed as zone of inhibition at 29.7 uM incubated for 2 days by cross streak plate method; settings: MTCC 404, 48 h, time 2 day, read-out: IZ; procedure, shortened: as §2
Saccharomyces cerevisiae [17] = experiment: Antifungal activity against Saccharomyces cerevisiae MTCC 1344 assessed as zone of inhibition at 14.8 uM incubated for 2 days by cross streak plate method; settings: MTCC 1344, 48 h, time 2 day, read-out: IZ; procedure, shortened: as §2
Saccharomyces cerevisiae [18] = experiment: Antifungal activity against Saccharomyces cerevisiae MTCC 1344 assessed as zone of inhibition at 22.2 uM incubated for 2 days by cross streak plate method; settings: MTCC 1344, 48 h, time 2 day, read-out: IZ; procedure, shortened: as §2
Saccharomyces cerevisiae [19] = experiment: Antifungal activity against Saccharomyces cerevisiae MTCC 1344 assessed as zone of inhibition at 29.7 uM incubated for 2 days by cross streak plate method; settings: MTCC 1344, 48 h, time 2 day, read-out: IZ; procedure, shortened: as §2

MIC (Staphylococcus aureus) [µg/mL]	MIC (Bacillus subtilis) [µg/mL]	MIC (Pseudomonas aeruginosa) [µg/mL]	MIC (Escherichia coli) [µg/mL]	Compound	Activity [7]	zone of inhibition at 16.8 µM (Aspergillus niger [8]) [mm]	zone of inhibition at 25.2 µM (Aspergillus niger [9]) [mm]	zone of inhibition at 33.7 µM (Aspergillus niger [10]) [mm]	zone of inhibition at 16.8 µM (Saccharomyces cerevisiae [11]) [mm]	zone of inhibition at 25.2 µM (Saccharomyces cerevisiae [12]) [mm]	zone of inhibition at 33.7 µM (Saccharomyces cerevisiae [13]) [mm]	further results
7.9	4.1	7.5	10	O=C(CSc1nnc(-c2ccccc2OCc2cn(-c3ccccc3)nn2)n1-c1ccccc1)c1ccc(Br)cc1	inactive	–	–	–	–	–	–	zone of inhibition at 16 µM (Aspergillus niger [1]): 1.5 mm; zone of inhibition at 24 µM (Aspergillus niger [2]): 2 mm; zone of inhibition at 32.1 µM (Aspergillus niger [3]): 3 mm; zone of inhibition at 16 µM (Saccharomyces cerevisiae [4]): 2 mm; zone of inhibition at 24 µM (Saccharomyces cerevisiae [5]): 2 mm; zone of inhibition at 32.1 µM (Saccharomyces cerevisiae [6]): 3 mm
9.5	5	8.8	9.1	O=C(CSc1nnc(-c2ccccc2OCc2cn(-c3ccccc3)nn2)n1Cc1ccccc1)c1ccc(Cl)cc1	inactive	1.5	3	3	2	3	3	–
9.7	5.2	9	10	O=C(CSc1nnc(-c2ccccc2OCc2cn(-c3ccc(Cl)cc3)nn2)n1Cc1ccccc1)c1ccccc1	inactive	6	8	8.2	5.8	5.7	7	–
7.9	5	7.5	10	O=C(CSc1nnc(-c2ccccc2OCc2cn(-c3ccccc3)nn2)n1Cc1ccccc1)c1ccccc1	inactive	2	3	3	2	3	3	–
8.5	4.4	8.1	9	O=C(CSc1nnc(-c2ccccc2OCc2cn(-c3ccc(Cl)cc3)nn2)n1Cc1ccccc1)c1ccc(Br)cc1	inactive	–	–	–	–	–	–	zone of inhibition at 14.8 µM (Aspergillus niger [14]): 2 mm; zone of inhibition at 22.2 µM (Aspergillus niger [15]): 2 mm; zone of inhibition at 29.7 µM (Aspergillus niger [16]): 3 mm; zone of inhibition at 14.8 µM (Saccharomyces cerevisiae [17]): 1.5 mm; zone of inhibition at 22.2 µM (Saccharomyces cerevisiae [18]): 2 mm; zone of inhibition at 29.7 µM (Saccharomyces cerevisiae [19]): 3 mm

Compound	MIC (Staphylococcus aureus) [µg/mL]	MIC (Bacillus subtilis) [µg/mL]	MIC (Pseudomonas aeruginosa) [µg/mL]	MIC (Escherichia coli) [µg/mL]	Activity [7]	zone of inhibition at 16.8 µM (Aspergillus niger [8]) [mm]	zone of inhibition at 25.2 µM (Aspergillus niger [9]) [mm]	zone of inhibition at 33.7 µM (Aspergillus niger [10]) [mm]	zone of inhibition at 16.8 µM (Saccharomyces cerevisiae [11]) [mm]	zone of inhibition at 25.2 µM (Saccharomyces cerevisiae [12]) [mm]	zone of inhibition at 33.7 µM (Saccharomyces cerevisiae [13]) [mm]	further results
CC1(C)S[C@@H]2[C@H](NC(=O)[C@H](N)c3ccccc3)C(=O)N2[C@H]1C(=O)O [AMPICILLIN]	10	10	10	3.9	–	–	–	–	–	–	–	–
